High-throughput results: PubChem, Johns Hopkins Ion Channel Center
An excerpt weighted towards active compounds, which were near 3.5% of everything screened.
RGS4 block: human RGS4 inhibition | HEK293 M3R/RGS4 inducible, Fluo-4 calcium flux; stronger effect = higher value; triggered by carbachol at its EC20 | B-score at 10 µM | P49798 | 0.45% of 310,000 active | AID 463165;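 active means B-score, a plate-corrected calcium signal, over three deviations above library mean, with baseline fluorescence within five deviations of library mean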;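 further: RGS4 expression induced by doxycycline in cells with stable M3 receptor; B-score is computed from the integrated fluorescence ratio over baseline after carbachol; higher B-score means a larger calcium signal and so more RGS4 inhibition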
Target sequence (P49798 whole entry, looked up): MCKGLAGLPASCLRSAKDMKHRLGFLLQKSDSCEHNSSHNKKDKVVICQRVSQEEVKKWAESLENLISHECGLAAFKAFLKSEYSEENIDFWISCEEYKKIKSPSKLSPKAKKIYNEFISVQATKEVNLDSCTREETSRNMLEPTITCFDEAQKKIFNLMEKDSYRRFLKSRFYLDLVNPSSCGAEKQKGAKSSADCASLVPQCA
RGS4 pot: potentiators or activators of RGS4; HEK293 M3R/inducible RGS4, carbachol calcium flux Fluo4; stronger effect = lower value; B-score at 10 µM; 0.92% of 310,000 active; AID 463111;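 active means B-score of the integrated calcium signal more than 4 SD below the library mean, with starting fluorescence not abnormally high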;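 further: negative B-score means reduced calcium response which marks RGS4 activation or potentiation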
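Material: M3R-expressing HEK293 line, RGS4 induced by doxycycline | Schedule: Overnight RGS4 induction, 30 min dye load 37 °C, 20 min compound RT | Measured by: Fluo4 fluorescence kinetic imaging of calcium | Read-out: Integrated calcium ratio converted to B score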
MrgX1 antagonist: human MrgX1 receptor antagonism, primary screen. MRGX1-HEK293 calcium flux, Fluo-4, BAM8-22 antagonism; stronger effect = lower value. B-score at 10 µM. 1.3% of 310,000 active. AID 588676;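 active means calcium-response B-score plate-corrected more than 3 library SD below zero, starting fluorescence within 5 deviations, no agonist response on first addition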;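 further: peak minus trough fluorescence over baseline after final BAM8-22 challenge near maximal dose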
Target sequence (Q96LB2 whole entry, looked up): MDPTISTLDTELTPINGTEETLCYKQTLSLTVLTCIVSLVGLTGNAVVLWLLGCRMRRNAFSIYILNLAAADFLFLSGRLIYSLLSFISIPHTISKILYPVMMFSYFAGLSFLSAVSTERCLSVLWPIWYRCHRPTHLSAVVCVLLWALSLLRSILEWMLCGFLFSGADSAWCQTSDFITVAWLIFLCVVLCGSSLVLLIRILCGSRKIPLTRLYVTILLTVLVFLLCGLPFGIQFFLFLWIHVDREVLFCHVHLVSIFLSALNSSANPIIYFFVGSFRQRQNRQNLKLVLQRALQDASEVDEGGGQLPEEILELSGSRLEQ
MrgX1 allo act: allosterically activates human MrgX1 receptor signaling; MrgX1-HEK293, Fluo-4 calcium flux, FDSS; stronger effect = higher value; Q96LB2; 0.63% of 310,000 active; B-score at 10 µM;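 active means plate-corrected calcium response at least 3 library SD above typical, normal starting fluorescence, not activating the receptor alone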;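 further: compound read alongside a low EC10 to EC30 dose of BAM8-22 agonist; peak minus trough fluorescence over baseline measured at the second addition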
MrgX1 agonist: human MrgX1 receptor agonism, primary screen; 0.44% of 310,000 active; B-score at 10 µM; MrgX1-HEK293 cells, Fluo-4 calcium fluorescence, agonist mode; stronger effect = higher value; Q96LB2;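 active means calcium response B-score plate-corrected fluorescence ratio at least 3 library SD, with starting fluorescence B-score inside 5 SD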
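Assay system: MrgX1-expressing HEK293 cells / Amount: fifteen thousand cells per well / Doses: test compound in the initial addition of three / Timing: cells plated overnight, dye loaded 0.5 h 37 °C, 0.5 h room temperature / Technique: kinetic calcium dye fluorescence, Fluo-4 NW / Control set: positive and negative controls per plate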
MrgX1 ag reconf: human MrgX1 agonism, re-confirmation screen. 78% of 600 active. MrgX1-HEK293, Fluo-4 calcium fluorescence, FDSS. activation, % at 10 µM. shares compounds with MrgX1 agonist;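 active means calcium signal rise, corrected for plate position, at least 3 library SD high, with starting brightness within 5 such deviations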
MrgX1 PAM conf: human MrgX1 positive allosteric modulation, re-confirmation; shares compounds with MrgX1 allo act; MrgX1-HEK293, Fluo-4 calcium fluorescence, FDSS; activation (ratio percentage), % at 10 µM; 13% of 1,200 active;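 active means ratio at least 3 SD above the weak peptide control, stable starting fluorescence, no direct agonism earlier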;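 further: compound followed by low BAM8-22 agonist challenge near EC20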
HEK293 Ca flux: counter-screen for MrgX1 antagonists: effect in parental HEK293 cells. 2% of 4,000 active. fluorescence ratio F(max-min)/F0 at 10 µM. shares compounds with MrgX1 antagonist. Fluo-4 calcium fluorescence, FDSS;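 active means duplicate-averaged calcium fluorescence ratio at least three times the standard deviation of buffer wells, a nonspecific response in parental cells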
HEK293 Ca counter: MrgX1 allosteric activator counter-screen hit in parental HEK293 cells | AID 624114 | parental HEK293 calcium flux, Fluo-4 fluorescence ratio; stronger effect = higher value | 0.4% of 4,000 active | fluorescence ratio F(max-min)/F0 at 10 µM | shares compounds with MrgX1 antagonist;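 active means calcium fluorescence ratio, averaged over duplicates, at least 3 SD of the buffer-well ratio, meaning a nonspecific response in receptor-free cells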;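 further: untransfected parental HEK293 lacking MrgX1 used as counterscreen for MrgX1 allosteric activators; fluorescence change taken during the second addition on a kinetic imager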
HEK293 Ca cntr2: counter-screen for MrgX1 activators: effect in parental HEK293 cells | 8.7% of 4,000 active | fluorescence ratio F(max-min)/F0 at 10 µM | shares compounds with MrgX1 antagonist | Fluo-4 calcium fluorescence (FDSS); stronger effect = higher value;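 active means calcium fluorescence ratio at least three times the spread of buffer wells, meaning a non-specific response in parental cells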
Each line names hits and unclear results; the compound was inactive in the other large screens (follow-up assays come after a bar, where shown).

NC(=O)c1oc2ccccc2c1NC(=O)C1CCCCC1	MrgX1 allo act 10.1 | MrgX1 PAM conf inactive | HEK293 Ca flux inactive | HEK293 Ca counter inactive | HEK293 Ca cntr2 inactive
COc1ccc(NC(=O)c2ccccc2NC(=O)c2ccco2)c(OC)c1	none
COc1ccc(N2CC(C(=O)Nc3cc(C)ccn3)CC2=O)cc1 (stereo not given)	MrgX1 allo act 8.1 | MrgX1 PAM conf inactive | HEK293 Ca flux inactive | HEK293 Ca counter inactive | HEK293 Ca cntr2 inactive
O=C(CCCN1Cc2ccccc2C1)c1ccc(F)cc1	MrgX1 agonist 38 | MrgX1 ag reconf 145% | HEK293 Ca flux inactive | HEK293 Ca counter inactive | HEK293 Ca cntr2 inactive
Cc1cc(NC(=O)COc2coc(CN3CCN(c4ccc(F)cc4)CC3)cc2=O)no1	none
CCN1CC2=C(OC(N)=C(C#N)C2c2ccccc2)/C(=C\c2ccccc2)C1 (stereo not given)	MrgX1 allo act 22 | MrgX1 PAM conf inactive | HEK293 Ca flux inactive | HEK293 Ca counter inactive | HEK293 Ca cntr2 inactive
O=C(NC(=S)Nc1cc(S(=O)(=O)N2CCOCC2)ccc1N1CCOCC1)C1CCCC1	MrgX1 allo act 7.06 | MrgX1 PAM conf 6.4% | HEK293 Ca flux inactive | HEK293 Ca counter inactive | HEK293 Ca cntr2 inactive
COc1cc(C(CC(=O)O)n2cnnn2)ccc1OC(C)C (stereo not given)	none
CC(=O)N(CCC1(c2ccc(C)cc2)CCOC(C(C)C)C1)Cc1ccco1 (stereo not given)	MrgX1 allo act 10.1 | MrgX1 PAM conf inactive | HEK293 Ca flux inactive | HEK293 Ca counter inactive | HEK293 Ca cntr2 inactive
S=c1[nH]nc([C@@H]2C[C@H]2c2ccccc2)n1-c1ccccc1Cl	MrgX1 allo act 7.7 | MrgX1 PAM conf inactive | HEK293 Ca flux inactive | HEK293 Ca counter inactive | HEK293 Ca cntr2 inactive
O=S(=O)(c1ccccc1)c1nnn2c1nc(NC1CCN(Cc3ccccc3)CC1)c1ccccc12	MrgX1 agonist 60 | MrgX1 ag reconf 274% | HEK293 Ca flux inactive | HEK293 Ca counter inactive | HEK293 Ca cntr2 inactive
Cc1cccc(-c2csc(N)c2C(=O)OC(C)C)c1	MrgX1 allo act 8.1 | MrgX1 PAM conf inactive | HEK293 Ca flux inactive | HEK293 Ca counter inactive | HEK293 Ca cntr2 inactive
COC(=O)c1ccccc1NC(=O)CN1CCc2ccccc2C1	none
Cc1ccc(CC(=O)Nc2ccccc2-c2ccccc2)cc1C	MrgX1 allo act 21.2 | MrgX1 PAM conf inactive | HEK293 Ca flux inactive | HEK293 Ca counter inactive | HEK293 Ca cntr2 inactive
O=C(Nc1nnc(CCS(=O)(=O)c2ccc3ccccc3c2)s1)c1ccc([N+](=O)[O-])cc1	none
CCC1c2ccc(C)n2CCN1C(=O)Nc1ccccc1C(=O)OC (stereo not given)	MrgX1 agonist 29 | MrgX1 ag reconf inactive | HEK293 Ca flux inactive | HEK293 Ca counter inactive | HEK293 Ca cntr2 inactive
Cc1nc(SCC(=O)Nc2cc(C(N)=O)cc(C(N)=O)c2)c2c(C)c(C)sc2n1	MrgX1 allo act 13 | MrgX1 PAM conf inactive | HEK293 Ca flux inactive | HEK293 Ca counter inactive | HEK293 Ca cntr2 inactive
O=C(Nc1ccc(Cl)c(S(=O)(=O)N2CCOCC2)c1)c1ccccc1-c1ccc(C(F)(F)F)cc1	none
c1ccc2c(c1)CNc1ccccc1C2	MrgX1 agonist 30 | MrgX1 ag reconf 224% | HEK293 Ca flux inactive | HEK293 Ca counter inactive | HEK293 Ca cntr2 inactive
COc1cc(CCC(=O)NNC(=O)c2cccc(Cl)c2)cc(OC)c1OC	none
CN1CCN(NC(=O)c2ccc(Cl)s2)CC1	none
CC(=O)Nc1cccc(OC(=O)c2ccoc2C)c1	MrgX1 agonist 33 | MrgX1 ag reconf 128% | HEK293 Ca flux inactive | HEK293 Ca counter inactive | HEK293 Ca cntr2 46
COc1ccc(NC(=O)CO/N=C2\CCCc3nonc32)cc1	none
O=C(O)COc1ccccc1Cc1ccccc1	none
CC(=O)Nc1ccc(S(=O)(=O)NC(C(=O)O)C(C)O)cc1 (stereo not given)	none
CC(Oc1ccc2c(c1)c1ccnc3c4ccccc4c(=O)n2c13)C(=O)NCCN1CCOCC1 (stereo not given)	none
Cc1nn(CCOc2ccccc2)c(=O)n1-c1ccccc1	none
CCC(Sc1nc2ccccc2c(=O)n1CCN1CCOCC1)C(=O)NCc1cccnc1 (stereo not given)	MrgX1 allo act 6.64 | MrgX1 PAM conf inactive | HEK293 Ca flux inactive | HEK293 Ca counter inactive | HEK293 Ca cntr2 47
CCc1cccc(C)c1NC(=S)N1CCCCC1c1cccnc1 (stereo not given)	MrgX1 agonist 28 | MrgX1 ag reconf 100% | HEK293 Ca flux inactive | HEK293 Ca counter inactive | HEK293 Ca cntr2 48
CC1CN(C(=O)CCC(=O)N2CCOCC2)c2ccccc2O1 (stereo not given)	none
Cc1ccc(CC(=O)Nc2ccccc2N2CCOCC2)cc1C	MrgX1 agonist 35 (no result: RGS4 block, RGS4 pot) | MrgX1 ag reconf 94% | HEK293 Ca flux inactive | HEK293 Ca counter inactive | HEK293 Ca cntr2 inactive
Cc1nn(C)c(C)c1CN(Cc1nc(-c2ccc(F)cc2F)oc1C)C1CC1	MrgX1 agonist 56 | MrgX1 ag reconf 254% | HEK293 Ca flux inactive | HEK293 Ca counter inactive | HEK293 Ca cntr2 49
O=[N+]([O-])c1ccc2ccn(C3OCC(O)C(O)C3O)c2c1 (stereo not given)	none
C#CNC(=O)C1(CC=C)CCNCC1	none
Cc1[nH]n(-c2ccc(Cl)cc2)c(=O)c1C(=O)c1ccccc1	MrgX1 agonist 40 | MrgX1 ag reconf 82% | HEK293 Ca flux inactive | HEK293 Ca counter inactive | HEK293 Ca cntr2 inactive
CN(C)CC(=O)N1c2ccccc2CCc2ccc(NC(=O)c3ccc(N)cc3)cc21	none
N#Cc1ccc(-c2ccccc2)nc1SCCN1CCOCC1	MrgX1 agonist 28 | MrgX1 ag reconf 171% | HEK293 Ca flux inactive | HEK293 Ca counter inactive | HEK293 Ca cntr2 inactive
O=C1Nc2cc(Cl)ccc2Nc2cscc21	none
CN(C)CCCOc1ccc2c(c1)Sc1ccccc1CC2=O	MrgX1 allo act 8.53 | MrgX1 PAM conf inactive | HEK293 Ca flux inactive | HEK293 Ca counter inactive | HEK293 Ca cntr2 inactive
Cc1nnc2ccc(-c3cccc(NS(=O)(=O)c4ccccc4Cl)c3)nn12	none
